Consider one molecule from PMC4975651 (Molecular cell, 2016).

The data set deals with Slug, CD44, EGFR, and VEGFA genes. The format is cell-based, human. Conditions: ectopic expression, ZMYND8-depleted DU145 cells, n = 5. An outline of the steps: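 DU145 cells were infected with shZMYND8-97 lentivirus, then transfected with control vector, wild-type FLAG-ZMYND8, PHD point mutants (D108A, F109D) or a Bromo mutant (YN/AA). Construct expression was checked by western blot. DU145 cells treated with shLuciferase and transfected with control vector served as the control. CD44, Slug, VEGFA and EGFR expression was measured across 5 replicates.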

B1: FLAG-ZMYND8: ectopically expressed WT FLAG-ZMYND8 (protein, UniProt Q9ULU4 1-1186, looked up)
MYND-type zinc …: MDISTRSKDPGSAERTAQKRKFPSPPHSSNGHSPQDTSTSPIKKKKKPGLLNSNNKEQSELRHGPFYYMKQPLTTDPVDVVPQDGRNDFYCWVCHREGQVLCCELCPRVYHAKCLRLTSEPEGDWFCPECEKITVAECIETQSKAMTMLTIEQLSYLLKFAIQKMKQPGTDAFQKPVPLEQHPDYAEYIFHPMDLCTLEKNAKKKMYGCTEAFLADAKWILHNCIIYNGGNHKLTQIAKVVIKICEHEMNEIEVCPECYLAACQKRDNWFCEPCSNPHPLVWAKLKGFPFWPAKALRDKDGQVDARFFGQHDRAWVPINNCYLMSKEIPFSVKKTKSIFNSAMQEMEVYVENIRRKFGVFNYSPFRTPYTPNSQYQMLLDPTNPSAGTAKIDKQEKVKLNFDMTASPKILMSKPVLSGGTGRRISLSDMPRSPMSTNSSVHTGSDVEQDAEKKATSSHFSASEESMDFLDKSTASPASTKTGQAGSLSGSPKPFSPQLSAPITTKTDKTSTTGSILNLNLDRSKAEMDLKELSESVQQQSTPVPLISPKRQIRSRFQLNLDKTIESCKAQLGINEISEDVYTAVEHSDSEDSEKSDSSDSEYISDDEQKSKNEPEDTEDKEGCQMDKEPSAVKKKPKPTNPVEIKEELKSTSPASEKADPGAVKDKASPEPEKDFSEKAKPSPHPIKDKLKGKDETDSPTVHLGLDSDSESELVIDLGEDHSGREGRKNKKEPKEPSPKQDVVGKTPPSTTVGSHSPPETPVLTRSSAQTSAAGATATTSTSSTVTVTAPAPAATGSPVKKQRPLLPKETAPAVQRVVWNSSSKFQTSSQKWHMQKMQRQQQQQQQQNQQQQPQSSQGTRYQTRQAVKAVQQKEITQSPSTSTITLVTSTQSSPLVTSSGSMSTLVSSVNADLPIATASADVAADIAKYTSKMMDAIKGTMTEIYNDLSKNTTGSTIAEIRRLRIEIEKLQWLHQQELSEMKHNLELTMAEMRQSLEQERDRLIAEVKKQLELEKQQAVDETKKKQWCANCKKEAIFYCCWNTSYCDYPCQQAHWPEHMKSCTQSATAPQQEADAEVNTETLNKSSQGSSSSTQSAPSETASASKEKETSAEKSKESGSTLDLSGSRETPSSILLGSNQGSDHSRSNKSSWSSSDEKRGSTRSDHNTSTSTKSLLPKESRLDTFWD
modifications: FLAG tag
Turning to B1, the “expression levels of Slug, CD44, EGFR, and VEGFA genes” value is given as “significantly downregulated”.
